Measurements published in PMC3548935 (Cancer research, 2012).

Key:
[1] = tested on: orthotopic 4T1 breast tumors; experiment: Tumor treatment study, orthotopic 4T1 breast tumors; type: in vivo, mouse; conditions: DOX 3 mg/kg + 4 µmol/kg iNGR i.v. every other day
4T1 tumors = conditions: no penetrating peptide; cited from earlier work
tumors = conditions: cited from earlier work
NRP-2 = target: T1, NRP-2 (Homo sapiens, UniProt O60462); experiment: Dose-dependent binding of phage to purified NRP-2; conditions: phage-displayed peptide, Fig. 1F; for Phage binding to immobilized NRP-2: anti-T7 phage antibody / HRP detection
T1 sequence (O60462 21-931): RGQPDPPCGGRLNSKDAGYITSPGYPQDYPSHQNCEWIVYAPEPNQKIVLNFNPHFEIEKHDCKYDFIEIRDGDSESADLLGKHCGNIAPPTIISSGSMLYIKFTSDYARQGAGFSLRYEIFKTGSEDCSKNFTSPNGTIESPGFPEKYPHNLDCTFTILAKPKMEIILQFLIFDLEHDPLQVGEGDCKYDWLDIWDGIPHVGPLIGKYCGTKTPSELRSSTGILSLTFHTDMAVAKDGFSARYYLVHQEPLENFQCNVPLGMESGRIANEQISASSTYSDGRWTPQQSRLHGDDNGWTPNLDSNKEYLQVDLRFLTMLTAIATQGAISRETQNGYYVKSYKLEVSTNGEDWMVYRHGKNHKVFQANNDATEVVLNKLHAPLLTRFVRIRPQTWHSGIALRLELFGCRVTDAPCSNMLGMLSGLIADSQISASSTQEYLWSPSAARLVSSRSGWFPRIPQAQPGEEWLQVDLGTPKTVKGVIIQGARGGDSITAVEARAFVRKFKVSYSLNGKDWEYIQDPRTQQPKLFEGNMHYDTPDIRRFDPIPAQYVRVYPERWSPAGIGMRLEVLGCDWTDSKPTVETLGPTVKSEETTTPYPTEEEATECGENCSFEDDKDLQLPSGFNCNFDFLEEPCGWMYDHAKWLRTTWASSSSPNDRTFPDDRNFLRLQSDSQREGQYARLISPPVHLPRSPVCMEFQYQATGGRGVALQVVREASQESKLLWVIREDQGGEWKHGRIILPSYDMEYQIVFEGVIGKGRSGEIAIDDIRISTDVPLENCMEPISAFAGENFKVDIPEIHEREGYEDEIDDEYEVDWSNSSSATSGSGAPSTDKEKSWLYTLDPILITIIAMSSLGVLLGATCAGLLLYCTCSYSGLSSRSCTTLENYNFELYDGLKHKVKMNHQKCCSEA
In short: (§1)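 Peptide-displaying T7 phage was added over a range of phage amounts to purified NRP-1 or NRP-2 protein. Bound phage was detected with a rabbit anti-T7 phage antibody followed by an HRP-labeled goat anti-rabbit secondary antibody.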

NRP-1 = NRP-1 (Homo sapiens, UniProt O14786); experiment: Dose-dependent binding of phage to purified NRP-1; conditions: phage-displayed peptide, Fig. 1E; for Phage binding to immobilized NRP-1: anti-T7 phage antibody / HRP detection
NRP-1, sequence (O14786 22-923): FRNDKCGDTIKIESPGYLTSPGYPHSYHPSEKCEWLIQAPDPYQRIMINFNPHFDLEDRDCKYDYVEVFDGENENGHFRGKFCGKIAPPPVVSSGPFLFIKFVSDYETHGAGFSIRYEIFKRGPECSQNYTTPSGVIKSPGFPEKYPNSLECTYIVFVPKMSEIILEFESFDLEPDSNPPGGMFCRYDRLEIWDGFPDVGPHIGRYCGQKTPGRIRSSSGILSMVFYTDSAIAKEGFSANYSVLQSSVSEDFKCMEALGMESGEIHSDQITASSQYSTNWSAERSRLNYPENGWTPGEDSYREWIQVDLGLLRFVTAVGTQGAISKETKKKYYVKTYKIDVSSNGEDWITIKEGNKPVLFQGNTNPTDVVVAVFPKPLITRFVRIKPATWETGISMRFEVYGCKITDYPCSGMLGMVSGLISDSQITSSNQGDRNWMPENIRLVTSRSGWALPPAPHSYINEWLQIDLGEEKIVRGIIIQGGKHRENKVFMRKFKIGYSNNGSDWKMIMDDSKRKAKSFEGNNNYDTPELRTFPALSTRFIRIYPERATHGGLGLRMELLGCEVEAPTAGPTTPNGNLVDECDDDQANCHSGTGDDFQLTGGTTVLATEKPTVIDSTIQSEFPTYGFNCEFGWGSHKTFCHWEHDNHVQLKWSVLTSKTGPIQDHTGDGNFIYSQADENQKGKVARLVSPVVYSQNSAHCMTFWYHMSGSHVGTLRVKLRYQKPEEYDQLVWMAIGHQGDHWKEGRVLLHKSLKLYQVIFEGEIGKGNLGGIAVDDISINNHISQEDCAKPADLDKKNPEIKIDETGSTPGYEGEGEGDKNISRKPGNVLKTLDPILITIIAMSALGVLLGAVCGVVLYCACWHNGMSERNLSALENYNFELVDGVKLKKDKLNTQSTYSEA
In short: as §1

HUVECs = experiment: Mass spectrometry of peptide inside HUVECs after incubation with FAM-peptide; type: cell-based, human; conditions: Fig. S4

COc1cccc2c1C(=O)c1c(O)c3c(c(O)c1C2=O)C[C@@](O)(C(=O)CO)C[C@@H]3O[C@H]1C[C@H](N)[C@H](O)[C@H](C)O1 [Doxorubicin, doxorubicin]
Efficacy of doxorubicin given together with iNGR [1]: significantly more efficacious than the drug alone

CGKRK
Tumor homing and extravasation of NWs coated with the peptide (4T1 tumors): brings the NWs to tumor vessels, but does not trigger extravasation

CGNKRTRGC [LyP-1]
Tumor penetration (tumors): penetrates into tumors through the CendR/NRP mechanism

CRGDK [iRGDt]
Phage binding to immobilized NRP-2 (NRP-2): bound to the NRPs | Phage binding to immobilized NRP-1 (NRP-1): bound to the NRPs

CRNGR [iNGRt]
Phage binding to immobilized NRP-2 (NRP-2): bound to the NRPs | Affinity for NRP-2 compared with iRGDt (NRP-2): higher affinity | Phage binding to immobilized NRP-1 (NRP-1): bound to the NRPs | Affinity for NRP-1 compared with iRGDt (NRP-1): higher affinity

FAM-CNGRC
Peptide present inside HUVECs after incubation with FAM-peptide (HUVECs): did not penetrate into the cells
